Sampled rows, rich in hits. Any-hit rate of the full collection: about 1.5%.
APJ agonist – agonists of human apelin receptor APJ, primary screen, CHO-K1 cells, PathHunter beta-arrestin, luminescence; P35414; 0% DMSO wells, 100% apelin; activation, % at 20 µM; hit rate 0.11% among 330,000; AID 2520, 2010;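 active = activation more than six SD over the plate average, tested at 20 µM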;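 also: 0% = DMSO alone and 100% = apelin-13 at 10 nM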
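Material: engineered CHO-K1 APJ arrestin reporter cells; amount: 1000 CHO-K1 reporter cells seeded per well; incubation: compound stimulation 90 min at 25 °C, detection 60 min; signal: luminescent beta-gal fragment complementation, chemiluminescent substrate; read-out basis: APJ agonist activity; controls: DMSO-only wells as negative, 10 nM Apelin-13 as positive control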
APJ antagonist – antagonists of human apelin receptor APJ, primary screen, CHO-K1 cells, beta-arrestin complementation, luminescence; inhibition, % at 20 µM; hit rate 0.32% among 330,000;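 active = inhibition above about 40% at 20 µM, limit read from the data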;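 also: cells challenged with 10 nM apelin-13 agonist together with compound; plate controls were apelin-13 plus DMSO wells for no effect and DMSO wells lacking apelin-13 for full effect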
CXCR6 block – CXCR6 receptor inhibitors, primary screen, cell-based, beta-arrestin, luminescence, CHO-K1 PathHunter, 1536-well | C-X-C chemokine receptor type 6 (Homo sapiens), O00574 | inhibition, % at 20 µM | hit rate 0.36% among 360,000 | AID 602244, 2012; in the data active = inhibition above about 34%, passing the limit was not always enough;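 also: antagonist mode with CXCL16 agonist at 10 nM final; 0% = 10 nM CXCL16 with DMSO and 100% = unstimulated wells without agonist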
CCR6 antag – CCR6 receptor antagonists, primary screen, cell-based, CHO-K1, luminescence, beta-arrestin, uHTS; C-C chemokine receptor type 6 (Homo sapiens), P51684; CHO-K1 CCR6 PathHunter beta-arrestin, CCL20-stimulated; inhibition, % at 20 µM; hit rate 0.49% among 340,000; AID 493098, 2011;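 active = compounds whose inhibition of the agonist-driven luminescence signal at 20 µM reaches about 50%, limit read from the data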;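 also: cells stimulated with CCL20 at 14 nM final; plate controls were DMSO with CCL20 for no effect and DMSO without agonist for full effect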
EBI2 block – EBI2 receptor antagonists, beta-arrestin recruitment, primary screen, cell-based, luminescence, 7a,25-OHC stimulation, uHTS | G-protein coupled receptor 183 (Homo sapiens), P32249 | hit rate 0.81% among 360,000 | inhibition, % at 5 µM | AID 651636, 2012 | 7a,25-OHC stimulated; in the data active = inhibition above about 38%;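 also: enzyme fragment complementation signal reports receptor beta-arrestin coupling in cells; 0% = agonist plus DMSO wells and 100% = wells without agonist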
Target sequence (P32249 whole entry, looked up, the tested form may be a part): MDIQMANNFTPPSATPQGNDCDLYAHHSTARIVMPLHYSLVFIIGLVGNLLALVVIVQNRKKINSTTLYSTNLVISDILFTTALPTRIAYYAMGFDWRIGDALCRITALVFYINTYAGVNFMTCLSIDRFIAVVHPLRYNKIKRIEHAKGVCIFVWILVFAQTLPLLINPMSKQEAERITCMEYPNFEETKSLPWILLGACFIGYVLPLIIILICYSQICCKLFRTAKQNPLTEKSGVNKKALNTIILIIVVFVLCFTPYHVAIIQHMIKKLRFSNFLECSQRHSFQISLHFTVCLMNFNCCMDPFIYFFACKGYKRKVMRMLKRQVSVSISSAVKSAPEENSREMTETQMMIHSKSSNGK
APJ ag confirm – agonists of human apelin receptor APJ, confirmation, cell-based, single concentration, CHO-K1, beta-arrestin, luminescence. activation, % at 20 µM. CHO-K1 APJ PathHunter beta-arrestin. shares compounds with APJ agonist. hit rate 10% among 310;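 active = activation above 40%, taking the highest of four retests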;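 also: plate controls were DMSO wells for no effect and apelin-13 at 10 nM for full effect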
An asterisk follows results filed as active; · = not tested or not shown.

SMILES	APJ agonist	APJ antagonist	CXCR6 block	CCR6 antag	EBI2 block	APJ ag confirm
O=C(C[n+]1ccc(C(=O)NCc2ccccc2)cc1)c1ccc(OC(F)F)cc1	-4	1	6	14	3	·
CCOC(=O)c1oc2nc3c(cc2c1N)CCCC3	117*	2	1	14	9	3
CCOC(=O)c1cnn(-c2nc(-c3ccccc3)cs2)c1C(F)(F)F	-3	-3	·	-7	·	·
Oc1cncc(Cc2ccccc2)c1	-3	20	0	12	-9	·
COc1ccc2sc(N(CCCN(C)C)C(=O)c3ccc(S(=O)(=O)N4CCc5ccccc5C4)cc3)nc2c1	50*	-12	3	-1	12	34
O=C(/C=C/c1cccnc1)c1ccc(NC(=O)c2cccc(Br)c2)cc1	5	18	9	23	-3	·
CC1=C(C(=O)OC2CCCCCC2)C(c2ccc(C)o2)C2=C(CCCC2=O)N1 (stereo unspecified)	1	10	6	25	13	·
NNc1nc(-c2ccccc2)c2cc(Br)ccc2n1	-7	32	-19	22	4	·
Oc1ccccc1CNc1ccc(Br)cn1	18*	5	-8	-4	-56	26
O=[N+]([O-])c1ccc2nc(-c3ccc(Cl)cc3)[nH]c2c1	14*	-15	-6	-24	11	31
FC(F)(F)c1cc(Cc2nc3ccccc3n2C(CCc2ccccc2)c2nc3ccccc3[nH]2)cc(C(F)(F)F)c1 (stereo unspecified)	·	·	·	·	-2	·
N/C(=N\OS(=O)(=O)c1ccc2ccccc2c1)c1ccncc1	28*	-31	-19	-27	-22	68*
N/C(=N\OC(=O)c1cc(Br)ccc1Cl)c1cccnc1	11*	-105	-18	-16	-21	28
CSc1ncc(Cl)c(C(=O)Nc2ccc(S(=O)(=O)Nc3nccc(C)n3)cc2)n1	-8	10	4	20	3	·
CCn1c(C)nc2cc(-c3nnc(-c4c(-c5ccccc5)noc4C)o3)ccc21	17*	-5	-2	-24	30	5
c1ccc(CNc2nc(NCc3ccccc3)c3ccccc3n2)cc1	28*	-17	-2	-3	-12	24
CCCC(=O)N1CCN(c2ccc(NC(=O)c3cc4ccccc4o3)cc2Cl)CC1	30*	-6	-12	6	-73	10
Cc1ccc(S(=O)(=O)Nc2nc(-c3ccccc3)cs2)cc1	30*	8	10	11	4	55*
Cc1ccc(Cl)cc1NC(=O)c1cc2ccccc2cc1O	22*	-70	-16	-66	-3	33
COc1ccc(COC(=O)C2=C(C)NC(=O)NC2c2ccc(F)cc2)cc1 (stereo unspecified)	23*	-7	2	-20	-8	12
COc1ccc2c(c1)CCCC21NC(=O)N(CC(=O)NCc2cccs2)C1=O (stereo unspecified)	1	-11	7	-2	4	·
CCOC(=O)C1CCN(C(=O)/C=C/c2ccccc2OC)CC1	-2	2	-4	7	22	·
O=C(c1ccccc1NS(=O)(=O)c1ccc(F)cc1F)N1CCCCC1	-6	3	2	5	-7	·
CCC(c1nnnn1Cc1ccccc1)N1CCN(C/C=C/c2ccccc2)CC1 (stereo unspecified)	·	·	0	·	30	·
COc1ccc(-c2cn3c(C)c(C(=O)Nc4cccc(NC(C)=O)c4)sc3n2)cc1	17*	-31	-10	6	41	17
SMILES	APJ agonist	APJ antagonist	CXCR6 block	CCR6 antag	EBI2 block	APJ ag confirm
Cc1ccc(-n2ncc3c(N4CCCC4)ncnc32)c(C)c1	-2	4	0	-1	-2	·
CSc1ccc(/C=C/C(=O)Nc2ccccc2)cc1	0	7	-3	11	28	·
CC(NC(=O)OCc1ccccc1)C(=O)NCC(=O)NC(Cc1ccc(OC(C)(C)C)cc1)C(=O)OC(C)(C)C (stereo unspecified)	19*	-1	2	7	17	7
CC(C)CCN(C(=S)NC(=O)C1CCCCC1)c1c(N)n(Cc2ccccc2)c(=O)[nH]c1=O	33*	-7	8	0	2	39
CN(Cc1ccccc1)C(=S)NC(=O)C1CCCCC1	-2	5	-20	7	0	·
CN(C)S(=O)(=O)c1ccc(-c2csc(N/N=C/c3ccc(O)cc3)n2)cc1	16*	-99	8	7	-14	-2
Cc1cccc(C)c1NC(=O)C(c1ccncc1)N1CCN(CCN(C)C)CC1 (stereo unspecified)	·	·	·	·	0	·
COc1ccccc1N(CC(O)CN1CCOCC1)S(=O)(=O)c1ccccc1 (stereo unspecified)	2	25	-2	4	-3	·
Cc1ccc(S(=O)(=O)N2C(=O)CCC2C(=O)O/N=C(\N)c2cccc([N+](=O)[O-])c2)cc1 (stereo unspecified)	37*	-132	-36	-41	-9	23
CCOC(=O)CC1(C)Oc2cc(Cl)ccc2N1S(=O)(=O)c1ccc(C)cc1 (stereo unspecified)	·	·	·	·	8	·
CC(C)(C)c1nnc(NC(=O)c2cc(-c3ccccc3)nc3ccccc23)s1	2	6	-7	-2	-30	·
Cc1ccc(/C=N/NC(=O)CSc2nnc(-c3ccc(Cl)cc3)n2-c2ccc(Cl)cc2)o1	28*	-253	-47	-52	-28	163*
CC(=O)Nc1ccc(Nc2nc(-c3cc4ccccc4oc3=O)cs2)cc1	17*	-3	-16	-8	-14	16
O=C(O)CCCCCN1C(=O)/C(=C/c2cn(-c3ccccc3)nc2-c2cccs2)SC1=S	·	·	16	13	23	·
Cc1ccc2nc(N(CCCN(C)C)C(=O)c3ccc(S(=O)(=O)N4CCc5ccccc5C4)cc3)sc2c1	79*	-40	-9	13	8	46*
COC1(C)CC2C(CC1OC(=O)c1cc([N+](=O)[O-])cc([N+](=O)[O-])c1)C2(C)C (stereo unspecified)	13*	-52	-12	-61	5	21
COc1cccc(Nc2nc(NCC3CCCO3)c3ccccc3n2)c1 (stereo unspecified)	14*	-12	-8	1	-14	10
O=C(COc1ccccc1Br)NCCC1=CCCCC1	-4	5	4	16	16	·
COc1ccc(-c2cc(-c3nc4ccccn4c3NCc3ccccc3)ccc2OC)cc1	23*	-28	16	7	-132	5

Assay outcomes as filed in PubChem.
